This note sets out measurements from ChEMBL document CHEMBL2385015, “Alkaloids and polyketides from Penicillium citrinum, an endophyte isolated from the Moroccan plant Ceratonia siliqua” (J Nat Prod, 2013).

Calls of active or inactive are those of the source. The rule behind the calls is not given here.

For one assay, the system named is Escherichia coli. The assay is described as follows: Antibacterial activity against Escherichia coli ATCC 25922 at 64 ug/mL by broth microdilution method. In kind it is functional, organism-based.
The subject of the next assay is Streptococcus pneumoniae. The assay is described as follows: Antibacterial activity against Streptococcus pneumoniae ATCC 49619 at 64 ug/mL by broth microdilution method. Format: functional, organism-based.
For a further assay, the system named is Staphylococcus aureus. The assay is described as follows: Antibacterial activity against Staphylococcus aureus ATCC 29213 at 64 ug/mL by broth microdilution method. Format: functional, organism-based.
For another assay, the system named is L5178Y. The assay is described as follows: Cytotoxicity against mouse L5178Y cells by MTT assay. Format: functional, cell-based. The essentials:
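Growth of L5178Y mouse lymphoma cells measured by MTT (microculture tetrazolium) assay relative to untreated controls. Medium with 0.1% EGMME–DMSO served as negative control and the depsipeptide kahalalide F as positive control.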

Consider `COc1cc(O)c(C)c2cc(C)ncc12`, for which the outcome with Escherichia coli, in the assay on Streptococcus pneumoniae and with Staphylococcus aureus was inactive. In addition, the IC50 in the assay with L5178Y is greater than 10 µM.

Consider `COc1cc(O)c(C)c2c1[C@@H](c1ccc3n1C(=O)c1c-3[nH]c3ccccc3c1=O)O[C@@H](C)C2` [CITRIQUINOCHROMAN], for which the outcome in the assay with Escherichia coli, in the assay with Streptococcus pneumoniae and in the assay with Staphylococcus aureus was inactive. For the same molecule, the IC50 in the assay with L5178Y came out at 6.1 µM.

As to `C[C@@H]1C[C@@](C)(O)Cc2ccc(CO)c(/C=C/C=C/C(=O)O)c21`, the outcome in the assay on Escherichia coli, in the assay on Streptococcus pneumoniae and in the assay with Staphylococcus aureus was inactive. In the assay on L5178Y, this molecule yielded a half-inhibitory concentration (IC50) greater than 10 µM.

As for `CC1=C[C@H](O)[C@H]2C[C@@H](CO)C[C@@H](C)[C@@H]2[C@H]1/C=C/C=C/C(=O)O`, the result with Escherichia coli, with Streptococcus pneumoniae and in the assay with Staphylococcus aureus was inactive. The molecule also displayed an IC50 with L5178Y greater than 10 µM.

Regarding `O=C1c2c([nH]c3ccccc3c2=O)C2CCCN12` (centres undefined), the outcome in the assay with Escherichia coli, in the assay with Streptococcus pneumoniae and with Staphylococcus aureus was inactive. Further, the IC50 in the assay on L5178Y was greater than 10 µM.

`CC(=O)c1c(CC(=O)O)cc(O)c(C)c1O`: the result with Escherichia coli, with Streptococcus pneumoniae and with Staphylococcus aureus was inactive. The same molecule yielded an IC50 in the assay on L5178Y greater than 10 µM.
